{"data": "Assay results of several laboratories", "target": "Cyclin-G-associated kinase (GAK, Homo sapiens, UniProt O14976)", "One construct used (O14976 1-1311)": "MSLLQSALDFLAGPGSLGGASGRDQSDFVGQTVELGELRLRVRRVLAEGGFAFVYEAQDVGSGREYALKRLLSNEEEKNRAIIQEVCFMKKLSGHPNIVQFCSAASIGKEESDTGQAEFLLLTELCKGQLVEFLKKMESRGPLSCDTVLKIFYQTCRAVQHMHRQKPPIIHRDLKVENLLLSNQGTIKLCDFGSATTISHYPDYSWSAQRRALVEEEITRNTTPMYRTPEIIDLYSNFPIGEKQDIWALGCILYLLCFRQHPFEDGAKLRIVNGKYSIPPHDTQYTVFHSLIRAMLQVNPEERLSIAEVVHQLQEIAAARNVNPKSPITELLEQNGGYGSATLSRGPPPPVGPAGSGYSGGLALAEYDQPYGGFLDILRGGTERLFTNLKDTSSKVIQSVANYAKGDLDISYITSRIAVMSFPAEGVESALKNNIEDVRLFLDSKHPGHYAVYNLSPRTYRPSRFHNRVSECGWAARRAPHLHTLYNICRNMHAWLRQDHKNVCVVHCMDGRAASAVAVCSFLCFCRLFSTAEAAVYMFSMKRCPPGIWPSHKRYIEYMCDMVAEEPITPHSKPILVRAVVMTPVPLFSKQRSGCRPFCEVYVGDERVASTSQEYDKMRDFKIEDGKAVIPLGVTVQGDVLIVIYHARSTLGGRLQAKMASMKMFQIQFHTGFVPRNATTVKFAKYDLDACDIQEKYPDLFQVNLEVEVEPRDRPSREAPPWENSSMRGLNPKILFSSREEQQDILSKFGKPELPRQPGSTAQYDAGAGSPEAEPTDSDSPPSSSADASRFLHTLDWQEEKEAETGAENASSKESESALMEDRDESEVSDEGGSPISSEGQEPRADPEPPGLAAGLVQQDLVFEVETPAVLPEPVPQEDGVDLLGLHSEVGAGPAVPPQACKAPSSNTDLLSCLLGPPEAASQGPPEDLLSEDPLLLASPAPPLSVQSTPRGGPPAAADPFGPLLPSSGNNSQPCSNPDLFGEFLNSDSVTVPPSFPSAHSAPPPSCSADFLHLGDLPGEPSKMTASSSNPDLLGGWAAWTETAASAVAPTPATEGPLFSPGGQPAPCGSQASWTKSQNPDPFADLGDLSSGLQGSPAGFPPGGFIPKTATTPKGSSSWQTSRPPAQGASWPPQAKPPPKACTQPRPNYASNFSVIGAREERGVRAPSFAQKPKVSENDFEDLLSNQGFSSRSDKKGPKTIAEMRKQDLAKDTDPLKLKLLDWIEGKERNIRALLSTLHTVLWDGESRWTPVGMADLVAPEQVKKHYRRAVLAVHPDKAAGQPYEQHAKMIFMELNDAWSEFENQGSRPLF", "note": "Lines come from different studies, so protocols differ."}
{"Structure (SMILES)": "C#Cc1cc(-c2cc(Nc3nc(N[C@@H](C)c4ccc(F)cn4)ncc3Cl)n[nH]2)ccc1C=O", "assay": "enzyme activity, inhibitor", "setting": "0.2 µM", "quantity": "inhibition", "value": "18.7%"}
{"Structure (SMILES)": "C1=C/COCc2cc(ccc2OCCN2CCCC2)Nc2nccc(n2)-c2cccc(c2)COC/1", "assay": "binding", "setting": "0.1 µM", "quantity": "remaining binding", "value": "31%"}
{"Structure (SMILES)": "Cc1ccc(NC(=O)c2ccnc(C(F)(F)F)c2)cc1-c1cc(OCCO)nc(N2CCOCC2)c1", "assay": "binding, competition with immobilised ligand", "setting": "1 µM", "quantity": "remaining binding", "value": "95%"}
{"Structure (SMILES)": "CC(C)S(=O)(=O)c1ccc2nccc(Nc3ccc4sc(C5CCCC5)nc4c3)c2c1", "assay": "enzyme activity, inhibitor", "setting": "1 µM", "quantity": "activity vs control", "value": "101%"}
{"Structure (SMILES)": "CN1CCN(C(=O)c2ccc(NC(=O)Nc3ccc(N(C)c4ccnc(Nc5ccc(CS(C)(=O)=O)cc5)n4)cc3)cc2)CC1", "assay": "binding, competition with immobilised ligand", "setting": "1 µM", "quantity": "remaining binding", "value": "18%"}
{"Structure (SMILES)": "C=CC(=O)N1CCC([C@@H]2CCNc3c(C(N)=O)c(-c4ccc(Oc5ccccc5)cc4)nn32)CC1", "assay": "enzyme activity, inhibitor", "setting": "1 µM", "quantity": "inhibition", "value": "20%"}
{"Structure (SMILES)": "Cc1cc(O)c(-c2ccc([C@@H](C)CN(C)C)cc2)c2c1[nH]c(=O)c1sccc12", "assay": "enzyme activity, inhibitor", "setting": "0.1 µM", "quantity": "inhibition", "value": "0.133%"}
{"Structure (SMILES)": "CO[C@@H]1[C@H](N(C)C(=O)c2ccccc2)C[C@H]2O[C@]1(C)n1c3ccccc3c3c4c(c5c6ccccc6n2c5c31)C(=O)NC4", "assay": "enzyme activity, inhibitor", "setting": "1 µM", "quantity": "inhibition", "value": "74%"}
{"Structure (SMILES)": "CCCCC(=O)Nc1ccc(-c2ccc3ncn(CCC)c(=O)c3c2)cn1", "assay": "binding, competition with immobilised ligand", "setting": "0.5 µM", "quantity": "remaining binding", "value": "100%"}
